3 compounds from ChEMBL document CHEMBL3297702, “Improving photodynamic inactivation of bacteria in dentistry: highly effective and fast killing of oral key pathogens with novel tooth-colored type-II photosensitizers” (J Med Chem, 2014) can be followed below.

In series [1] the test system is Aggregatibacter actinomycetemcomitans. The series is described as follows: Photodynamic inactivation of Aggregatibacter actinomycetemcomitans ATCC 43718 assessed as reduction of log10 CFU at 10 uM incubated prior to irradiation with 25 j/cm'2 for 20 secs measured after 48 hrs by agar plating method relative to control. Type of series: functional, Y4. The essentials: (§1)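 A. actinomycetemcomitans ATCC 43718 cultured overnight in BHI broth under anaerobic conditions, 37 °C with shaking. Stationary-phase cells were spun down, taken up in PBS to 10^7–10^8/mL, and combined 1:1 with PS (final 0–250 µM) or water. After 10 s they were irradiated at 1260 ± 50 mW/cm2 or kept dark. Serial dilutions went onto BHI agar, incubated anaerobically at 37 °C for 48 h, and CFU were scored. Results are medians from 3 experiments × triplicate versus untreated controls.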

In series [2] the test system is Streptococcus mutans. The series is described as follows: Photodynamic inactivation of Streptococcus mutans ATCC 25175 assessed as reduction of log10 CFU at 1 to 250 uM preincubated for 10 secs followed by irradiation with 50 j/cm'2 for 40 secs measured after 48 hrs by agar plating method. In kind it is functional.
Series [3] relates to Aggregatibacter actinomycetemcomitans. The series is described as follows: Photodynamic inactivation of Aggregatibacter actinomycetemcomitans ATCC 43718 assessed as reduction of log10 CFU at 1 to 250 uM incubated prior to irradiation with 150 j/cm'2 for 120 secs measured after 48 hrs by agar plating method. In kind it is functional. The following applies: Y4. The essentials: as §1

The test system of series [4] is Enterococcus faecalis. The series is described as follows: Photodynamic inactivation of Enterococcus faecalis ATCC 29212 assessed as reduction of log10 CFU at 1 to 250 uM preincubated for 10 secs followed by irradiation with 50 j/cm'2 for 40 secs measured after 24 hrs by agar plating method. In kind it is functional, organism-based. The essentials:
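E. faecalis ATCC 29212, aerobic overnight BHI culture at 37 °C, was harvested at stationary phase and suspended in PBS at 10^7–10^8 bacteria/mL. It was mixed 1:1 with PS to 0–250 µM final, held 10 s, then illuminated (1260 ± 50 mW/cm2) or kept dark. Dilutions were plated on Mueller-Hinton agar, aerobic 37 °C 24 h, CFU counted. Medians of three independent triplicate experiments, referred to untreated controls.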

The subject of series [5] is Aggregatibacter actinomycetemcomitans. The series is described as follows: Photodynamic inactivation of Aggregatibacter actinomycetemcomitans ATCC 43718 assessed as reduction of log10 CFU at 5 uM incubated prior to irradiation with 150 j/cm'2 for 120 secs measured after 48 hrs by agar plating method relative to control. Type of series: functional, Y4. The essentials:
as §1

For series [6], the system named is Streptococcus mutans. The series is described as follows: Photodynamic inactivation of Streptococcus mutans ATCC 25175 assessed as reduction of log10 CFU at 100 uM incubated prior to irradiation with 50 j/cm'2 for 40 secs measured after 48 hrs by agar plating method (reference value: <1 no unit). In kind it is functional.
Series [7] can be described thus: Stability of the compound in acidic medium at 60 uM at pH 2 after 5 to 30 mins by UV-vis spectra analysis. Type of series: physicochemical. The note with it: buffer, pH 2, 60 µM. The essentials: (§2)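 UV-Vis absorption spectra recorded in buffer solutions at different pH values after 5 and 30 min incubation.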
In series [8] the test system is Streptococcus mutans. The series is described as follows: Photodynamic inactivation of Streptococcus mutans ATCC 25175 assessed as reduction of log10 CFU at 100 uM incubated prior to irradiation with 25 j/cm'2 for 20 secs measured after 48 hrs by agar plating method (reference value: <1 no unit). In kind it is functional.
Series [9] deals with Actinomyces naeslundii. The series is described as follows: Photodynamic inactivation of Actinomyces naeslundii T14V assessed as reduction of log10 CFU at 100 uM incubated prior to irradiation with 150 j/cm'2 for 120 secs measured after 48 hrs by agar plating method (reference value: <1 no unit). Type of series: functional. The essentials: (§3)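 A. naeslundii T14V grown overnight at 37 °C, shaken, aerobically in BHI broth. Harvested at stationary phase, resuspended in PBS to 10^7–10^8 bacteria/mL (OD600). Mixed 1:1 with PS (final 0–250 µM) or water, 10 s incubation, then blue photopolymerizer light (1260 ± 50 mW/cm2) or dark. Tenfold dilutions plated on blood agar, aerobic 37 °C 48 h, CFU counted; medians of three independent experiments in triplicate.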

For series [10], the system named is Actinomyces naeslundii. The series is described as follows: Photodynamic inactivation of Actinomyces naeslundii T14V assessed as reduction of log10 CFU at 1 to 250 uM preincubated for 10 secs followed by irradiation with 25 j/cm'2 for 20 secs measured after 48 hrs by agar plating method. Type of series: functional, organism-based. The essentials:
as §3

Series [11] can be described thus: Stability of the compound in basic medium at 60 uM at pH > 9 after 5 to 30 mins by UV-vis spectra analysis. In kind it is physicochemical. The essentials: as §2
Series [12] concerns Aggregatibacter actinomycetemcomitans. The series is described as follows: Photodynamic inactivation of Aggregatibacter actinomycetemcomitans ATCC 43718 assessed as reduction of log10 CFU at 1 to 250 uM incubated prior to irradiation with 25 j/cm'2 for 20 secs measured after 48 hrs by agar plating method. The following applies: Y4. In kind it is functional. The essentials: as §1

For series [13] the test system is unchanged. The series is described as follows: Photodynamic inactivation of Aggregatibacter actinomycetemcomitans ATCC 43718 assessed as reduction of log10 CFU at 1 uM incubated prior to irradiation with 25 j/cm'2 for 20 secs measured after 48 hrs by agar plating method relative to control. In kind it is functional, Y4. The essentials:
as §1

Series [14] shares this test system. The series is described as follows: Photodynamic inactivation of Aggregatibacter actinomycetemcomitans ATCC 43718 assessed as reduction of log10 CFU at 100 uM incubated prior to irradiation with 50 j/cm'2 for 40 secs measured after 48 hrs by agar plating method (reference value: <1 no unit). In kind it is functional, Y4. The essentials: as §1
For series [15], the system named is Streptococcus mutans. The series is described as follows: Photodynamic inactivation of Streptococcus mutans ATCC 25175 assessed as reduction of log10 CFU at 5 uM incubated prior to irradiation with 150 j/cm'2 for 120 secs measured after 48 hrs by agar plating method (reference value: <1 no unit). Type of series: functional.
For series [16], the system named is Streptococcus mutans. The series is described as follows: Photodynamic inactivation of Streptococcus mutans ATCC 25175 assessed as reduction of log10 CFU at 5 uM incubated prior to irradiation with 25 j/cm'2 for 20 secs measured after 48 hrs by agar plating method (reference value: <1 no unit). In kind it is functional.
Series [17] has as its system Aggregatibacter actinomycetemcomitans. The series is described as follows: Photodynamic inactivation of Aggregatibacter actinomycetemcomitans ATCC 43718 assessed as reduction of log10 CFU at 10 uM incubated prior to irradiation with 50 j/cm'2 for 40 secs measured after 48 hrs by agar plating method (reference value: <1 no unit). Type of series: functional, Y4. The essentials: as §1

Series [18] has the same test system. The series is described as follows: Photodynamic inactivation of Aggregatibacter actinomycetemcomitans ATCC 43718 assessed as reduction of log10 CFU at 1 to 250 uM incubated prior to irradiation with 50 j/cm'2 for 40 secs measured after 48 hrs by agar plating method. Type of series: functional. The following applies: Y4. The essentials: as §1
In series [19] the test system is Streptococcus mutans. The series is described as follows: Photodynamic inactivation of Streptococcus mutans ATCC 25175 assessed as reduction of log10 CFU at 1 uM incubated prior to irradiation with 25 j/cm'2 for 20 secs measured after 48 hrs by agar plating method (reference value: <1 no unit). In kind it is functional.
Series [20] has as its system Actinomyces naeslundii. The series is described as follows: Photodynamic inactivation of Actinomyces naeslundii T14V assessed as reduction of log10 CFU at 5 uM incubated prior to irradiation with 50 j/cm'2 for 40 secs measured after 48 hrs by agar plating method (reference value: <1 no unit). Type of series: functional. The essentials:
as §3

In series [21] the test system is Aggregatibacter actinomycetemcomitans. The series is described as follows: Photodynamic inactivation of Aggregatibacter actinomycetemcomitans ATCC 43718 assessed as reduction of log10 CFU at 100 uM incubated prior to irradiation with 25 j/cm'2 for 20 secs measured after 48 hrs by agar plating method relative to control. In kind it is functional, Y4. The essentials: as §1

A short description of series [22]: Stability of the compound in D2O at 90 degC after > 10 mins by NMR analysis. In kind it is physicochemical.

Calls of active or inactive are those of the source. The calls are words filed in the database; no cut-off is given here.

As to `O=C1C(C[n+]2ccccc2)=Cc2cccc3cccc1c23.[Cl-]`, the log10cfu in series [1] is above 6; in [5], above 6; in series [6], above 6; in series [8] it was above 6; in series [9] it was above 5; in series [13] it was below 3. In addition, the log10cfu was above 6 in [14]; above 6 in [15]; below 3 in [16]; above 6 in series [17]; below 1 in series [19]; below 5 in [20]. Moreover, in series [21], the log10cfu was above 6. Further, the outcome in series [2], in [3], in [4], in series [10], in [12] and in [18] was Active. The Stability entry in series [7] is on record as “Stable”; in [11], “Unstable”; in series [22], “Stable”.

Consider `C[N+](C)(CCO)CC1=Cc2cccc3cccc(c23)C1=O.[Cl-]`, for which the log10cfu in series [1] is below 3; in series [5] it was above 6; in [6], above 6; in series [8], above 6; in [9], above 5; in series [13] it was below 1. Besides, the log10cfu is above 6 in series [14]; below 3 in series [15]; below 1 in series [16]; below 3 in [17]; below 1 in series [19]; below 3 in series [20]. The log10cfu in [21] is above 3.

For `C[N+](C)(C)CC1=Cc2cccc3cccc(c23)C1=O.[Cl-]`, the outcome in series [2], in series [3], in series [4], in series [10], in series [12] and in series [18] was Active. For the same compound, the Stability entry is reported as “Stable” in [7], “Unstable” in series [11] and “Stable” in series [22].
